Measurements reported in ChEMBL document CHEMBL5038573, “Total Synthesis of Laucysteinamide A, a Monomeric Congener of Somocystinamide A” (J Nat Prod, 2021).
pIC50: −log10 of the molar value.

Key:
[1] = (§1) Toxicity in brine shrimp assessed as induction of lethality incubated for 24 hrs by microscopic analysis; assay type: organism-based, Artemia salina; details: Artemia salina (brine shrimp)
NCI-H460 = assay: Cytotoxicity against human NCI-H460 cells assessed as cell growth inhibition incubated for 48 hrs by MTT assay; assay type: functional, cell-based; details: for pIC50: Homo sapiens, NCI-H460, 48 h, read-out: IC50
Summary of the method: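 NCI-H460 cells seeded at 6.66 × 10³ cells/mL in RPMI 1640 with FBS and grown 24 h (37 °C, 5% CO₂). Nine half-log dilutions (top 127–300 μM) added, final 1% v/v DMSO and PEG400, six replicates per concentration. After 48 h, MTT for 25 min, then dissolved in DMSO and read at 570 and 630 nm.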

Artemia salina = assay: as §1; assay type: organism-based
A549 = assay: Cytotoxicity against human A549 cells assessed as cell growth inhibition incubated for 48 hrs by MTT assay; assay type: functional, cell-based; details: A549, 48 h

| SMILES | IC50 at 24 h [1] [µM] | pIC50 (NCI-H460) | IC50 (Artemia salina) | pIC50 (A549) | IC50 (NCI-H460; nci-h460) |
| --- | --- | --- | --- | --- | --- |
| C=CC/C=C/N(C)C(=O)c1ccccc1 | > 100 | < 3.52 |  |  |  |
| C=CC/C=C/N(C)C(=O)CCCCCCCCCC/C=C/[C@@H]1CSC(C)=N1 | > 100 | 4.70 |  |  |  |
| C=CC/C=C/N(C)C(=O)CCC | > 100 | < 3.61 |  |  |  |
| CCC/C=C/N(C)C(=O)CCCCCCCCCC/C=C/[C@@H]1CSC(C)=N1 |  | 4.48 | Not Active |  |  |
| C=CC/C=C/N(C)C(=O)CCCCCCCC/C=C/[C@H](CSSC[C@@H](/C=C/CCCCCCCCC(=O)N(C)/C=C/CC=C)NC(C)=O)NC(C)=O | > 130 |  |  | 7.34 | Not Active |
